Shown are actives, neighbours in structure and some others; about 2.1% of the full set was active somewhere.
ARNT-TACC3 inh = disruptors of human ARNT/TACC3 interaction | Q9Y6A5 | AlphaScreen His-ARNT PAS-B/GST-TACC3 binding, luminescence; TACC3 fragment carries E629A point mutation | inhibition, % at 9.99 µM | actives 0.66% (n = 390,000);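 active = mean inhibition of replicates at least 50% and at least half of replicates each reaching 50%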
UCH37 DUB inh = human UCH37 deubiquitinating enzyme inhibition; purified proteasome/UCH37, Ub-AMC cleavage fluorescence; inhibition, % (test concentration not listed); actives 0.33% (n = 330,000); AID 588478;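 active = mean inhibition over replicate wells above about 20%, limit read from the data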
Target sequence (Q9Y5K5 whole entry, looked up): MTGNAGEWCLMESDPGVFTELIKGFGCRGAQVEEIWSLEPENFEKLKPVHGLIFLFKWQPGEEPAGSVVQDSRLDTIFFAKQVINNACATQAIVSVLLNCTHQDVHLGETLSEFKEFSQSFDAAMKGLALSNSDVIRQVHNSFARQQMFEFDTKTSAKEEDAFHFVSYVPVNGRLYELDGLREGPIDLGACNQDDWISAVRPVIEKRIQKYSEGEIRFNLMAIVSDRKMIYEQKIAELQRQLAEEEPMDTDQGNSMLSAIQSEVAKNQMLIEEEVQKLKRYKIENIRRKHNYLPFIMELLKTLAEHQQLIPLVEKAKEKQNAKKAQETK
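Test system – human UCH37 enzyme supplied as purified proteasome complex · Incubation – 30 min preincubation with enzyme, 25 min cleavage at room temperature · Detection – AMC fluorescence from Ub-AMC cleavage, excitation 355 nm, emission 460 nm · Benchmarks – no-proteasome wells (full inhibition) and compound-free wells (no inhibition)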
RTF Ca sens inh = cardiac RTF calcium desensitization. IANBD-labeled cardiac RTF, Ca2+ fluorescence. inhibition, % at 7.15 µM. actives 0.12% (n = 340,000). AID 493244;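 active = inhibition above the mean inhibition of all tested compounds plus 3 SD, cut at about 17% in these data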;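 note: assay run at fixed EC70 calcium of 1.6 mM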
Mot1-301 SUMO = blocks SUMOylation pathway, rescuing yeast Mot1-301 growth; S. cerevisiae Mot1-301 growth rescue, ATP luminescence, 38.5C; percent above DMSO median, 100 means doubled; growth rescue, % at 18.8 µM; actives 1% (n = 320,000);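 active = every valid replicate shows activation above 250% relative to neutral control wells; inactive = the rest, any valid replicate at or below 250%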
cardiac RTF act = increases calcium sensitivity of human cardiac regulated thin filaments; P19429+P45379; IANBD-labeled TnC RTF fluorescence at EC20 calcium; 0% EC20 calcium, 100% full calcium; actives 0.24% (n = 340,000); activation, % at 7.2 µM;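 active = activation above the mean over all tested compounds plus 3 SD, cut at about 30% in these data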;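 note: rise in fluorescence read as greater calcium sensitivity of cardiac thin filaments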
Efflux pump mplx = antifungal efflux pump inhibition, Nile Red retention; S. cerevisiae Candida pump triplex; inhibition, % at 10 µM; actives 0.44% (n = 330,000);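 active = plate passing quality check with inhibition over a set limit, or well fluorescence over plate mean plus 4 SD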;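 note: Nile Red retained in pooled yeast measured as flow cytometry median fluorescence; higher means more Nile Red kept so more efflux inhibition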
Yeast cmpd fluor = counter-screen for efflux pump inhibitors: compound fluorescence; shares compounds with Efflux pump mplx; S. cerevisiae AD/pABC3, flow cytometry; fluorescence ratio to DMSO, % at 10 µM; actives 4% (n = 1,700); AID 588517;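 active = fluorescence ratio to DMSO above its plate's cutoff, the plate mean ratio plus 5 SD, cut at about 210% in these data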;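 note: unstained yeast with no Nile Red so the signal is compound autofluorescence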
Mdr1 pump inh = inhibitors of Candida albicans Mdr1 efflux pump. S. cerevisiae AD/CaMDR1, Nile Red efflux, flow cytometry. actives 1% (n = 1,700). AID 588518. inhibition, % at 10 µM. shares compounds with Efflux pump mplx; in the data active = inhibition above about 26%;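 note: higher means more Nile Red retained so more efflux inhibition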
CaCdr2 efflux inh = Candida Cdr2 efflux pump inhibition; shares compounds with Efflux pump mplx; S. cerevisiae AD/CaCDR2, Nile Red retention, flow cytometry; actives 4% (n = 1,700); Nile Red retention ratio vs DMSO, % at 10 µM; AID 588520; in the data active = Nile Red retention ratio vs DMSO above about 190%;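 note: higher ratio means more blocking of Cdr2 efflux of the dye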
CaCdr1 efflux inh = inhibitors of Candida albicans Cdr1 efflux pump. S. cerevisiae AD/CaCDR1, Nile Red efflux, flow cytometry. actives 1% (n = 1,700). inhibition, % at 10 µM. AID 588522. shares compounds with Efflux pump mplx;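 active = inhibition above the screen-wide mean plus twice its standard deviation, cut at about 32% in these data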
A number is an active result; – = inactive; · = no result given.

SMILES	ARNT-TACC3 inh	UCH37 DUB inh	RTF Ca sens inh	Mot1-301 SUMO	cardiac RTF act	Efflux pump mplx	Yeast cmpd fluor	Mdr1 pump inh	CaCdr2 efflux inh	CaCdr1 efflux inh
CCCCN(C(=O)CCC(=O)Nc1cc(C)on1)C(C(=O)NC(C)(C)C)c1cccc(OC)c1OC (centres undefined)	–	–	–	–	–	–	·	·	·	·
N#CC(=NNc1ccc(S(=O)(=O)N2CCOCC2)cc1)C(N)=O	·	–	·	·	·	·	·	·	·	·
CC(C)(C)S(=O)(=O)c1ccsc1C(=O)O	·	–	–	–	–	14	–	–	–	–
Cc1ccc(C(=O)O/N=C\c2ccc(N3CCCCC3)c([N+](=O)[O-])c2)cc1	–	·	–	–	–	–	·	·	·	·
COc1ccc(OCC(=O)OCC(=O)N2CC(=O)Nc3ccccc32)cc1	–	–	–	–	–	–	·	·	·	·
Cn1cc(C(=O)NN=Cc2c(O)ccc3ccccc23)ccc1=O	·	–	·	·	·	·	·	·	·	·
CC(=O)C(=NNc1cccc(C)c1)N1CCOCC1	·	–	·	·	·	·	·	·	·	·
COc1ccccc1-c1nc(C#N)c(N2CCN(C(c3ccccc3)c3ccccc3)CC2)o1	–	–	–	·	–	0.5	–	–	–	–
Cc1ccc(-c2csc(NC(=O)c3ccc(C)o3)n2)cc1	–	–	–	–	–	–	·	·	·	·
O=c1[nH]c(C2CCN(S(=O)(=O)c3ccccc3C(F)(F)F)CC2)nc2c1nnn2Cc1cccc(F)c1	–	–	–	–	–	3.1	–	–	–	–
CCN(N=Cc1ccccc1)c1cc(=O)n(C)c(=O)[nH]1	·	–	·	·	·	·	·	·	·	·
N#C/C(=C/c1ccc(-c2ccc(Br)cc2)o1)C(=O)NC1CCCCC1	–	–	–	–	–	1.7	–	–	–	–
O=S(=O)(N=C(Sc1ccc(Cl)cc1)c1ccccc1)c1ccccc1	·	–	·	·	·	·	·	·	·	·
COc1ccc(-c2cc(C(=O)Nc3ccc(C)c(N)c3)c3ccccc3n2)cc1	–	–	–	–	–	0.5	–	–	–	–
CCOC(=O)Nc1ccc2c(c1)N(C(=O)CN)c1ccccc1CC2	–	–	–	–	–	–	·	·	·	·
COc1cccc(C(C)=NNC(=O)c2cc(-c3cccnc3)nc3ccccc23)c1	·	–	·	·	·	·	·	·	·	·
COc1ccccc1N(C(=O)CN1C(=O)c2ccccc2S1(=O)=O)C(C(=O)NCC1CCCO1)c1ccc(F)cc1 (centres undefined)	–	–	–	–	–	–	·	·	·	·
Cc1nnc(N/N=C/c2cc([N+](=O)[O-])c(N3CCC(C)CC3)cc2N2CCC(C)CC2)n1N	–	·	–	–	–	7.2	–	–	–	–
COc1ccc(C=Nn2cnc3c([nH]c4ccccc43)c2=O)cc1CO	·	–	·	·	·	·	·	·	·	·
CCSc1nnc(NC(NC(C)=O)(C(F)(F)F)C(F)(F)F)s1	–	–	–	–	–	14	–	–	–	–
Oc1c(Cl)cc(Cl)c2cccnc12	·	–	–	·	–	·	·	·	·	·
COc1cccc(-c2sc3ccc(OC)cc3c2-c2ccc(OCCN3CCOCC3)cc2)c1	–	·	–	–	–	70	–	–	–	67
COCc1[nH][nH]c(=O)c1C=NN1CCOCC1	·	–	·	·	·	·	·	·	·	·
CC(NC(=O)c1ccccc1Cl)c1ccc(-n2ccnc2)cc1 (centres undefined)	–	–	–	–	–	–	·	·	·	·
Cc1ccc(S(=O)(=O)NCC(=O)NN=Cc2ccccc2O)cc1	·	–	·	·	·	·	·	·	·	·
